Experimental data reported in ChEMBL document CHEMBL1125815, “2-Phenyl-3H-imidazo[4,5-b]pyridine-3-acetamides as non-benzodiazepine anticonvulsants and anxiolytics” (J Med Chem, 1991).
pIC50: −log10 of the molar value.

Legend:
Mus musculus [1] = species on record: Mus musculus; test: Compound was tested for anticonvulsant activity against maximal electroshock-induced […] seizures in mice at 50mA, 200 ms; type: functional
Mus musculus [2] = test: Compound was tested for anticonvulsant activity against pentylenetetrazole-induced clonic seizures in mice at 80 mg/kg sc; type: functional; settings: route subcutaneous
Summary of the method: (§1)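 Female adult ICR mice, groups of eight, given test compound ip (100 mg/kg screen) in 0.5% aqueous methylcellulose or vehicle. Challenged 30 min later with pentyletetrazole 80 mg/kg sc and scored for clonic seizures.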

[3] = target: GABA-A receptor; anion channel; test: Displacement of [3H]flunitrazepam from GABA-A benzodiazepine receptor of rat cerebral cortex membrane; type: tissue-based
Summary of the method: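 Rat cerebral cortex P2+P3 membranes (fresh tissue, two freeze-thaw-wash cycles to remove endogenous GABA), 0.4 mg protein. Incubated with 1 nM [3H]flunitrazepam and six concentrations (1 × 10^-5 – 1 × 10^-10 M) for 30 min at 4 °C. Filtered on GF/b filters and counted. […] IC50 from log-logit regression, mean of replicates.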

Mus musculus [4] = test: Compound was tested for anticonvulsant activity against pentylenetetrazole-induced clonic seizures in mice on intraperitoneal administration; type: functional; settings: ip; summary of the method: as §1
[5] = target: GABA-A receptor; anion channel; test: Displacement of [3H]-diazepam from GABA-A benzodiazepine receptor of rat cerebral cortex membrane; type: tissue-based
Summary of the method: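 Membranes skipped the freeze-thaw-wash cycles, so endogenous GABA was retained. Six concentrations (1 × 10^-5 – 1 × 10^-10 M), 30 min at 4 °C, glass-fiber filtration and scintillation counting. IC50 from log-logit regression.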

Mus musculus [6] = species on record: Mus musculus; test: Anticonvulsant activity against pentylenetetrazole-induced clonic seizures in mice; type: functional; settings: Mus musculus; read-out: ED50; summary of the method: as §1
Mus musculus [7] = test: Compound was tested for anticonvulsant activity against pentylenetetrazole-induced clonic seizures in mice at dose 80 mg/kg.
Mus musculus [8] = species on record: Mus musculus; test: Neurotoxicity against mice in rotarod test; type: toxicity, organism-based; settings: in vivo
Summary of the method: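 Groups of five randomly selected mice were dosed 30 min before being placed on a knurled 28-mm rod rotating at 6 rpm. Failure to stay on the rod for 1 min was scored as neurotoxic. ED50 (mg/kg ip) and confidence limits came from probit analysis.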

Mus musculus [9] = species on record: Mus musculus; test: Anxiolytic activity by light/dark exploratory behavioral test in mice; type: functional; settings: for minimal effective dose: read-out: MED
Summary of the method: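 Mice were dosed 30 min before testing, then placed individually in a two-compartment light/dark activity chamber and left undisturbed for 5 min. Time spent in each compartment was compared with vehicle-treated mice by Dunnett's t test. Minimal effective dose and sedative dose reported in mg/kg ip.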

Mus musculus [10] = species on record: Mus musculus; test: Potentiation of ethanol (EtOH) induced sleep time in mice; type: functional; settings: read-out: MED
Summary of the method: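 Compound given orally; the minimal effective dose (mg/kg po) for potentiating ethanol-induced sleep time in mice was reported.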

Rattus norvegicus [11] = species on record: Rattus norvegicus; test: Anxiolytic activity by vogel punished drinking test in rats; type: functional; settings: read-out: MED
Summary of the method: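 Modified Vogel conflict test. Rats were water-deprived for 48 h with food available. A drinkometer delivered a 0.65 mA shock after every 20th lick during a 3-min session starting at the first shock. Total shocks were compared with vehicle-treated rats by Dunnett's t test. Minimal effective dose reported in mg/kg ip.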

Mus musculus [12] = test: Anticonvulsant activity against picrotoxin-induced clonic seizures in mice at 3.2 mg/kg sc; type: functional; settings: route subcutaneous
Mus musculus [13] = test: Compound was tested for anticonvulsant activity against bicuculline-induced clonic seizures in mice at 2.7 mg/kg sc; type: functional; settings: route subcutaneous
Rattus norvegicus [14] = species on record: Rattus norvegicus; test: Ratio of IC50 values for [3H]-Ro- 15-1788 binding in absence and presence of added GABA (rat cerebral cortex); type: functional
Summary of the method: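 Rat cerebral cortex membranes. IC50 for displacement of [3H]Ro 15-1788 was measured without and with excess added GABA. The ratio of the two IC50 values served as the index of agonist efficacy.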

Row | Compound | pIC50 [3] | ED50 (Mus musculus [6]) [mg/kg] | other results
1 | CCC1(C)CC(=O)NC1=O (stereo not given) [ETHOSUXIMIDE] |  |  | ED50 (Mus musculus [1]): > 1000 mg/kg; ED50 (Mus musculus [2]): 130 mg/kg
2 | CCCCN(CCCC)C(=O)Cn1c(-c2ccc(Cl)cc2)nc2cccnc21 | 6.05 |  | ED50 (Mus musculus [4]): 38 mg/kg
3 | CC(=O)NCCNC(=O)Cn1c(-c2ccc(Cl)cc2)nc2cccnc21 | 5.14 |  | 
4 | CCOC(=O)N1CCN(C(=O)Cn2c(-c3ccc(Cl)cc3)nc3cccnc32)CC1 | 5.29 |  | 
5 | CN(C)C(=O)Cn1c(-c2ccc(Br)cc2)nc2cccnc21 |  | 7 | pIC50 [5]: 5.52
6 | CCCN(C)C(=O)Cn1c(-c2ccc(Cl)cc2)nc2cccnc21 | 6.17 | 11.6 | 
7 | CCOC(=O)CCCNC(=O)Cn1c(-c2ccc(Cl)cc2)nc2cccnc21 | < 5.00 | 100 | 
8 | O=C(Cn1c(-c2ccc(Cl)cc2)nc2cccnc21)N1CCOCC1 | 5.39 | 11.5 | 
9 | CN(C)C(=O)Cn1c(-c2ccc(Br)o2)nc2cccnc21 | 6.70 | 100 | 
10 | CN(C)C(=O)Cn1c(-c2ccc(F)cc2)nc2cccnc21 | < 5.00 | 40.5 | 
11 | NC(=O)Cn1c(-c2cccc(Cl)c2)nc2cccnc21 |  |  | pIC50 [5]: > 5.00
12 | CN1C(=O)CN=C(c2ccccc2)c2cc(Cl)ccc21 [DIAZEPAM] |  | 0.9 | ED50 (Mus musculus [7]): 0.2 mg/kg; ED50 (Mus musculus [8]): 1.7 mg/kg; Sedative dose (Mus musculus [9]): 10 mg/kg; minimal effective dose (Mus musculus [9]): 1 mg/kg; minimal effective dose (Mus musculus [10]): 2.5 mg/kg; minimal effective dose (Rattus norvegicus [11]): 1 mg/kg
13 | Cc1ccc(-c2nc3cccnc3n2CC(N)=O)cc1 | 5.35 | 50.5 | 
14 | O=C1NC(=O)C(c2ccccc2)(c2ccccc2)N1 [PHENYTOIN] |  |  | ED50 (Mus musculus [12]): > 100 mg/kg; ED50 (Mus musculus [13]): > 100 mg/kg; ED50 (Mus musculus [2]): > 300 mg/kg
15 | NC(=O)Cn1c(-c2ccccc2)nc2cccnc21 |  |  | pIC50 [5]: < 5.00
16 | CN(C)C(=O)Cn1c(-c2ccc(Cl)cc2)nc2ccc[n+]([O-])c21 | < 5.00 | 20 | 
17 | CN(C)C(=O)Cn1c(-c2ccccc2)nc2cccnc21 | < 5.00 | 35 | 
18 | CN(C)CCN(C)C(=O)Cn1c(-c2ccc(Cl)cc2)nc2cccnc21 | < 5.00 | 100 | 

Row | Compound | pIC50 [3] | ED50 (Mus musculus [6]) [mg/kg] | other results
19 | CNC(=O)Cn1c(-c2ccc(Cl)cc2)nc2cccnc21 | 5.80 | 12.5 | 
20 | CN(C)CCNC(=O)Cn1c(-c2ccc(Cl)cc2)nc2cccnc21 | < 5.00 | 62 | 
21 | CN(C)C(=O)Cn1c(-c2ccc(Cl)cc2)nc2cnccc21 | < 5.00 |  | 
22 | CN(C)C(=O)CCn1c(-c2ccc(Cl)cc2)nc2cccnc21 | 5.03 | 29.4 | 
23 | CN(C)C(=O)Cn1c(-c2ccc([N+](=O)[O-])cc2)nc2cccnc21 | < 5.00 | 47 | 
24 | CCCN(CCC)C(=O)Cn1c(-c2ccc(Cl)cc2)nc2ncccc21 | < 5.00 |  | 
25 | O=C(Cn1c(-c2ccc(Cl)cc2)nc2cccnc21)N1CCCCC1 | 5.57 | 56.2 | 
26 | CN(C)C(=O)Cn1c(-c2ccsc2)nc2cccnc21 | < 5.00 | 38 | 
27 | CN(C)CCCNC(=O)Cn1c(-c2ccc(Cl)cc2)nc2cccnc21 | < 5.00 | 64 | 
28 | NC(=O)Cn1c(-c2ccc(C(F)(F)F)cc2)nc2cccnc21 | < 5.00 | 11.7 | 
29 | CCCC(CCC)C(=O)O [VALPROIC ACID] |  |  | ED50 (Mus musculus [1]): 272 mg/kg; ED50 (Mus musculus [2]): 149 mg/kg
30 | CN(C)C(=O)Cn1c(-c2ccco2)nc2cccnc21 | < 5.00 | > 100 | 
31 | CCCNC(=O)Cn1c(-c2ccc(Cl)cc2)nc2cccnc21 |  | 37.5 | pIC50 [5]: 5.90
32 | CCOC(=O)CNC(=O)Cn1c(-c2ccc(Cl)cc2)nc2cccnc21 |  |  | pIC50 [5]: 5.04
33 | O=C(Cn1c(-c2ccc(Cl)cc2)nc2cccnc21)Nc1ccccc1 | < 5.00 |  | 
34 | CN(C)C(=O)Cn1c(-c2ccc(Cl)cc2)nc2cccnc21 | 5.44 |  | ED50 (Mus musculus [4]): 4.1 mg/kg
35 | Cc1ccc(-c2nc3ccc(Cl)nc3n2CC(=O)N(C)C)cc1 | 6.82 | 2.7 | ED50 (Mus musculus [8]): 15.2 mg/kg; Sedative dose (Mus musculus [9]): 5.62 mg/kg; minimal effective dose (Mus musculus [9]): 0.1 mg/kg; minimal effective dose (Mus musculus [10]): 10 mg/kg; GABA shift (Rattus norvegicus [14]): 3.06; minimal effective dose (Rattus norvegicus [11]): 1 mg/kg
36 | CN(C)C(=O)Cn1c(-c2ccccn2)nc2cccnc21 |  |  | pIC50 [5]: 5.59
